Values after ≈ are worked out from the molar mass of the structure shown.
How the values were obtained:
[1] = Cytotoxicity against in Balb/c mouse B cells at 10^-6 M after 48 hrs by MTT assay; type: cell-based; conditions: 1 µM
Method in brief: (§1)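 Spleens taken aseptically from Balb/c mice (18–22 g). Single-cell suspension made in incomplete RPMI, RBCs lysed with Tris-ammonium chloride, cells washed, resuspended in complete RPMI and checked for viability by trypan blue. Cells seeded at 1 × 10⁶ cells/mL. Compounds in DMSO tested at 1×10⁻⁴, 1×10⁻⁵ and 1×10⁻⁶ M, 48 h, 37 °C, 5% CO₂.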

[2] = Cytotoxicity against in Balb/c mouse B cells at 10^-5 M after 48 hrs by MTT assay; type: cell-based; conditions: 10 µM; method in brief: as §1
[3] = Immunosuppressive activity in Balb/c mouse B cells assessed as inhibition of LPS-induced cell proliferation at 10^-5 M after 48 hrs by MTT assay; type: functional; method in brief: as §1
[4] = Immunostimulant activity in Balb/c mouse T cells assessed as inhibition of concanavalin A-induced cell proliferation at 10^-6 M after 48 hrs by MTT assay; type: functional; method in brief: as §1
[5] = Cytotoxicity against in Balb/c mouse T cells at 10^-4 M after 48 hrs by MTT assay; type: cell-based; conditions: t-cell, 100 µM; method in brief: as §1
[6] = Immunostimulant activity in Balb/c mouse B cells assessed as inhibition of LPS-induced cell proliferation at 10^-6 M after 48 hrs by MTT assay; type: functional; method in brief: as §1
[7] = Immunostimulant activity in Balb/c mouse T cells assessed as inhibition of concanavalin A-induced cell proliferation at 10^-4 M after 48 hrs by MTT assay; type: functional; conditions: Mus musculus, Balb/c, T-cell, 48 h; method in brief: as §1
[8] = Cytotoxicity against in Balb/c mouse T cells at 10^-5 M after 48 hrs by MTT assay; type: cell-based; conditions: t-cell, 10 µM; method in brief: as §1
[9] = Immunostimulant activity in Balb/c mouse B cells assessed as inhibition of LPS-induced cell proliferation at 10^-4 M after 48 hrs by MTT assay; type: functional; method in brief: as §1
[10] = Immunostimulant activity in Balb/c mouse T cells assessed as inhibition of concanavalin A-induced cell proliferation at 10^-5 M after 48 hrs by MTT assay; type: functional; method in brief: as §1
[11] = Cytotoxicity against in Balb/c mouse T cells at 10^-6 M after 48 hrs by MTT assay; type: cell-based; conditions: t-cell, 1 µM; method in brief: as §1
[12] = Cytotoxicity against in Balb/c mouse B cells at 10^-4 M after 48 hrs by MTT assay; type: cell-based; conditions: 100 µM; method in brief: as §1
[13] = Immunosuppressive activity in Balb/c mouse B cells assessed as inhibition of LPS-induced cell proliferation at 10^-6 M after 48 hrs by MTT assay; type: functional; method in brief: as §1
B = experiment: Immunosuppressive activity in Balb/c mouse B cells assessed as inhibition of LPS-induced cell proliferation after 48 hrs by MTT assay; type: functional, cell-based; method in brief: as §1
[14] = Immunosuppressive activity in Balb/c mouse B cells assessed as inhibition of LPS-induced cell proliferation at 10^-4 M after 48 hrs by MTT assay; type: functional; method in brief: as §1
[15] = Immunosuppressive activity in Balb/c mouse T cells assessed as inhibition of concanavalin A-induced cell proliferation at 10^-4 M after 48 hrs by MTT assay; type: functional; method in brief: as §1
[16] = Immunosuppressive activity in Balb/c mouse T cells assessed as inhibition of concanavalin A-induced cell proliferation at 10^-5 M after 48 hrs by MTT assay; type: functional; method in brief: as §1
[17] = Immunosuppressive activity in Balb/c mouse T cells assessed as inhibition of concanavalin A-induced cell proliferation at 10^-6 M after 48 hrs by MTT assay; type: functional; conditions: Mus musculus, Balb/c, T-cell, 48 h; method in brief: as §1
[18] = Immunostimulant activity in Balb/c mouse B cells assessed as inhibition of LPS-induced cell proliferation at 10^-5 M after 48 hrs by MTT assay; type: functional; method in brief: as §1
Plasmodium falciparum = experiment: Antimalarial activity against chloroquine-resistant Plasmodium falciparum Smith; type: functional; conditions: read-out: ED50 (the source's name)

SMILES | Activity [1] | Activity [2] | inhibition at 10 µM [3] | inhibition at 1 µM [4] | Activity [5] | inhibition at 1 µM [6] | inhibition at 100 µM [7] | Activity [8] | inhibition at 100 µM [9] | inhibition at 10 µM [10] | Activity [11] | Activity [12] | inhibition at 1 µM [13] | inhibition (B) | inhibition at 100 µM [14] | inhibition at 100 µM [15] | inhibition at 10 µM [16] | inhibition at 1 µM [17] | inhibition at 10 µM [18] | EC50 (Plasmodium falciparum)
COc1ccc(-n2nncc2COc2cc(C)c3c(c2C)[C@@H]2OC(=O)[C@@H](C)[C@@H]2CC3)cc1OC | Non-toxic | Non-toxic | 0.85% | 75.6% | Toxic | 15.4% | 90.2% | Non-toxic | 12.8% | 15.8% | Non-toxic | Toxic | – | – | – | – | – | – | – | –
CC(=O)Oc1cc(C)c2c(c1C)[C@@H]1OC(=O)[C@@H](C)[C@@H]1CC2 | Non-toxic | Non-toxic | 25.6% | 18.3% | Non-toxic | – | 47.6% | Non-toxic | – | 26.8% | Non-toxic | Non-toxic | 23.9% | Dose-dependent effect | -36.8% | – | – | – | – | –
Cc1cc(OCc2cnnn2-c2cccc([N+](=O)[O-])c2)c(C)c2c1CC[C@H]1[C@H](C)C(=O)O[C@@H]21 | Non-toxic | Toxic | – | – | Toxic | – | – | Toxic | 36.8% | – | Non-toxic | Toxic | 24.8% | – | – | 95.1% | 93.9% | 93.9% | 0.85% | –
CCCOc1ccc(-n2nncc2COc2cc(C)c3c(c2C)[C@@H]2OC(=O)[C@@H](C)[C@@H]2CC3)cc1Cl | Non-toxic | Non-toxic | – | – | Non-toxic | 41.4% | 7.14% | Non-toxic | 21.4% | – | Non-toxic | Non-toxic | – | – | – | – | 27.1% | 7.14% | 12.8% | –
Cc1cc(OCc2cnnn2-c2ccc3ccccc3c2)c(C)c2c1CC[C@H]1[C@H](C)C(=O)O[C@@H]21 | Non-toxic | Non-toxic | 23.1% | 12.2% | Toxic | 7.69% | 13.4% | Non-toxic | – | 2.43% | Non-toxic | Toxic | – | – | 1.7% | – | – | – | – | –
Cc1cc(OCc2cnnn2-c2ccc(Br)cc2)c(C)c2c1CC[C@H]1[C@H](C)C(=O)O[C@@H]21 | Non-toxic | Non-toxic | – | – | Non-toxic | 26.5% | 48.8% | Non-toxic | – | 2.43% | Non-toxic | Non-toxic | – | – | 15.4% | – | – | 1.21% | 36.8% | –
Cc1cc(OCc2cnnn2-c2ccc(Br)c3ccccc23)c(C)c2c1CC[C@H]1[C@H](C)C(=O)O[C@@H]21 | Non-toxic | Toxic | 17.1% | 30% | Toxic | 27.1% | – | Toxic | 12.8% | – | Non-toxic | Toxic | – | – | – | 10% | 48.6% | – | – | –
Cc1cc(OCc2cnnn2-c2ccc(-c3ccccc3)cc2)c(C)c2c1CC[C@H]1[C@H](C)C(=O)O[C@@H]21 | Non-toxic | Non-toxic | 3.41% | 35.4% | Toxic | 17.9% | 2.43% | Non-toxic | 15.4% | 63.4% | Non-toxic | Toxic | – | – | – | – | – | – | – | –
Cc1cc(OCc2cnnn2-c2cc(F)c(F)cc2Br)c(C)c2c1CC[C@H]1[C@H](C)C(=O)O[C@@H]21 | Toxic | Toxic | 21.4% | 21.4% | Toxic | – | – | Toxic | – | – | Toxic | Toxic | 20% | – | 7.14% | 15.7% | 20% | – | – | –
Cc1cc(OCc2cnnn2/C=C/c2ccccc2)c(C)c2c1CC[C@H]1[C@H](C)C(=O)O[C@@H]21 | Non-toxic | Non-toxic | – | – | Non-toxic | – | – | Non-toxic | – | – | Non-toxic | Non-toxic | 7.69% | – | 36.8% | 95.1% | 95.1% | 95.1% | 48.7% | –
COc1ccc(F)c(-n2nncc2COc2cc(C)c3c(c2C)[C@@H]2OC(=O)[C@@H](C)[C@@H]2CC3)c1Br | Toxic | Toxic | – | – | Toxic | – | – | Toxic | – | – | Toxic | Toxic | 1.42% | – | 24.3% | 45.7% | 37.1% | 14.3% | 1.42% | –
Cc1cc(OCc2cnnn2-c2ccccc2)c(C)c2c1CC[C@H]1[C@H](C)C(=O)O[C@@H]21 | Non-toxic | Toxic | – | – | Toxic | 30% | 97.1% | Toxic | 1.42% | – | Non-toxic | Toxic | – | – | – | – | – | 21.4% | 8.57% | –
COc1c(Br)cc(C)cc1-n1nncc1COc1cc(C)c2c(c1C)[C@@H]1OC(=O)[C@@H](C)[C@@H]1CC2 | Non-toxic | Non-toxic | – | 5.71% | Non-toxic | 27.1% | 5.71% | Non-toxic | 15.7% | 7.14% | Non-toxic | Non-toxic | – | – | – | – | – | – | 28.6% | –
Cc1cc(OCc2cnnn2-c2ccc(F)cc2)c(C)c2c1CC[C@H]1[C@H](C)C(=O)O[C@@H]21 | Non-toxic | Non-toxic | – | 12.8% | Non-toxic | 11.4% | 70% | Non-toxic | – | 44.3% | Non-toxic | Non-toxic | – | – | 2.85% | – | – | – | 10% | –
CC1=CC2C[C@]3(C)CC[C@H]4[C@H](C)C(=O)O[C@@H]4C13OO2 (some centres undefined) | – | – | – | – | – | – | – | – | – | – | – | – | – | – | – | – | – | – | – | 0.729 µg/mL (≈ 2.76 µM)

Reference: ChEMBL document CHEMBL2311361, “Diminutive effect on T and B-cell proliferation of non-cytotoxic α-santonin derived 1,2,3-triazoles: a report” (Eur J Med Chem, 2013)
